Screening results (PubChem)
OX1R antag-1: antagonists of human orexin 1 receptor; CHO/OX1R cells, Fluo-8 calcium fluorescence, orexin A; inhibition, % at 5 µM; O43613; actives 0.43% (n = 330,000);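 active = inhibition above its plate's threshold, mean inhibition of all tested compounds on the plate plus 3 SD, cut at about 37% in these data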;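 also: 0% = orexin A challenge wells and 100% = SB-334867-A antagonist wells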
Target sequence (O43613 whole entry, looked up): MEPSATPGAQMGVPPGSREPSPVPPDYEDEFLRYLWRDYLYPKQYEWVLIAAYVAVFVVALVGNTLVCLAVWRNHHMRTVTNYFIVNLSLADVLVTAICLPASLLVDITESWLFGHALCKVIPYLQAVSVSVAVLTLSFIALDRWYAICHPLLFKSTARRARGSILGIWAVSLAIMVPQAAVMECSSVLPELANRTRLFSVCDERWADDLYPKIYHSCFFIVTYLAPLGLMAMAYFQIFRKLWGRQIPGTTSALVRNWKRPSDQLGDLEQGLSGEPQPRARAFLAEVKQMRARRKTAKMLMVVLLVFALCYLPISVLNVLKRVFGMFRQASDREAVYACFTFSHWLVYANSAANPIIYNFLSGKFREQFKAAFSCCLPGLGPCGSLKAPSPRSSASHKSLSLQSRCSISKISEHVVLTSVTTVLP
CHO parental Ca: counter-screen: ATP calcium response change in parental CHO cells. parental CHO-K1, ATP-induced calcium, Fluo-8 fluorescence. inhibition, % at 5.6 µM. actives 0.63% (n = 330,000). AID 463079;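 active = inhibition above that plate's mean sample inhibition plus 3 SD, cut at about 26% in these data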;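 also: 0% = ATP-challenged DMSO wells and 100% = DMSO wells without ATP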
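test system = CHO parental line | reagent = ATP stimulus | measured by = intracellular calcium via Fluo-8 no-wash fluorescent dye | control set = ATP and no-ATP DMSO wells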
GPR7 antagonist: antagonists of human GPR7 (neuropeptides B/W receptor 1). P48145. inhibition, % at 4.4 µM. actives 1.1% (n = 290,000). GPR7-expressing cells, fluorescence antagonist assay; in the data active = inhibition above about 16%, passing the limit was not always enough;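 also: cells stimulated with the agonist NPW; 0% = agonist with vehicle and 100% = vehicle without agonist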
OX1R antag-2: antagonists of human orexin 1 receptor (OX1R); OX1R-expressing cells, FRET antagonist read-out; actives 1.8% (n = 330,000); O43613; inhibition, % at 6.6 µM; in the data active = inhibition mostly above about 38%, no sharp cut-off; inactive = mostly below about 40%;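 also: 0% = agonist challenge alone and 100% = reference antagonist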
TAAR1 antagonist: human TAAR1 antagonism; CHO RD-HGA16 TAAR1, Fluo-8 calcium fluorescence, antagonist; inhibition, % at 3 µM; actives 1.5% (n = 360,000); AID 624466;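 active = inhibition above a per-plate cutoff, the mean inhibition of test compounds on that plate plus 3 SD, cut at about 49% in these data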;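 also: 0% = DMSO plus EC80 beta-PEA response and 100% = DMSO alone without agonist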
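test system = CHO RD-HGA16 cells bearing hTAAR1 | replication = singlicate | controls = DMSO-only wells and EC80 β-PEA-stimulated wells | reagent = EC80 β-phenethylamine stimulus | read-out basis = percent inhibition of PEA-evoked calcium signal, max/basal emission ratio | schedule = seeding 17-24 h prior, 75-min 37 °C, 30-min RT dye loading | signal = kinetic Fluo-8 calcium fluorescence measurement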
TAAR1 agonist: agonists of human TAAR1; activation, % at 3 µM; Q96RJ0; actives 0.99% (n = 360,000); CHO RD-HGA16 TAAR1, Fluo-8 calcium fluorescence; vehicle wells 0%, saturating PEA agonist 100%;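 active = activation above the mean activation of all test compounds in the run plus 3 SD, cut at about 38% in these data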
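System: CHO-derived RD-HGA16 cells with stable Gα16 and human TAAR1. Times: 17-24 h plating, Fluo-8 75 min 37 °C, 30 min RT. Measured by: calcium-sensitive Fluo-8 signal, excitation 470-495, emission 515-575 nm. Read-out basis: % activation relative to PEA EC100 response. Control set: DMSO and PEA EC100. Repeats: no replicates (n 1).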
GPR7 antag conf: human GPR7 antagonism, confirmation assay. shares compounds with GPR7 antagonist. GPR7-expressing cells, calcium fluorescence antagonist mode. inhibition, % at 4.4 µM. actives 52% (n = 2,400); in the data active = inhibition above about 24%;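 also: stimulated with the GPR7 agonist NPW; 0% = agonist plus vehicle and 100% = vehicle alone without agonist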
MCHR1 antag: antagonizes human MCHR1, a GPR7 antagonist counter-screen; shares compounds with GPR7 antagonist; MCHR1-expressing cells, fluorescence antagonist assay; inhibition, % at 4.4 µM; actives 62% (n = 2,400); AID 2148; in the data active = inhibition above about 22%;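 also: 0% = vehicle with agonist and 100% = vehicle without agonist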
* marks the source's active call; other numbers are inactive results. A selection: hits, their analogues and other compounds. The true share with any hit is near 4.5%.

CC1(C)Cc2ccccc2C(COc2ccccc2)=N1 was read as GPR7 antagonist 26*, TAAR1 antagonist -27, TAAR1 agonist 2, GPR7 antag conf -1 and MCHR1 antag 0.
Screening COC(=O)C1=C(C)N(Cc2ccc(C(F)(F)F)cc2)C(=NCc2ccccc2)NC1c1cccc(C(F)(F)F)c1 (stereo unspecified) returned TAAR1 antagonist 29 and TAAR1 agonist 18.
For CC(=O)C1=C(C)N(Cc2ccc(F)cc2)C(=S)NC1c1ccccc1 (stereo unspecified) the results were TAAR1 antagonist 37 and TAAR1 agonist -1.
Screening COc1cccc(CNCCc2c[nH]c3ccccc23)c1OCc1ccc(F)cc1 returned OX1R antag-1 -2, CHO parental Ca -9, GPR7 antagonist 25*, OX1R antag-2 16, TAAR1 antagonist 32, TAAR1 agonist 28, GPR7 antag conf 46* and MCHR1 antag 65*.
For O=C(NC1CCCC1)[C@@H]1CCCN1C(=O)[C@@H](NS(=O)(=O)c1ccc(F)cc1F)c1ccccc1 the results were TAAR1 antagonist -14 and TAAR1 agonist 1.
`Cc1ccc(S(=O)(=O)N(c2cccc(C(F)(F)F)c2)C2C=CS(=O)(=O)C2)cc1` (stereo unspecified) gave OX1R antag-1 -10, CHO parental Ca -6, GPR7 antagonist 23*, OX1R antag-2 0, TAAR1 antagonist 4, TAAR1 agonist 8, GPR7 antag conf 12 and MCHR1 antag -5.
`Cc1c(C)n2c(SCC(=O)N3CCN(c4ccccc4)CC3)nnc2[nH]c1=O` gave OX1R antag-1 12, CHO parental Ca -11, OX1R antag-2 -1, TAAR1 antagonist -10 and TAAR1 agonist 0.
COC(=O)c1cccc(NC(=O)c2cnccn2)c1 was read as GPR7 antagonist 24*, TAAR1 antagonist -5, TAAR1 agonist 3, GPR7 antag conf 8 and MCHR1 antag 1.
`Cc1ccccc1CN1C[C@@H]2C[C@@H](c3cn[nH]c3-c3ccc(F)cc3)N3CCC[C@@]23C1=O` gave OX1R antag-1 -24, CHO parental Ca -15, OX1R antag-2 19, TAAR1 antagonist 21, TAAR1 agonist 24 and MCHR1 antag 14.
`CCc1ccc(NC(=O)C2(c3ccccc3)CC2(Cl)Cl)cc1` (stereo unspecified) gave OX1R antag-1 52*, CHO parental Ca 14, GPR7 antagonist 29*, OX1R antag-2 13, TAAR1 antagonist 47, TAAR1 agonist 55*, GPR7 antag conf 65* and MCHR1 antag 76*.
`COC(=O)C1=C(N)Oc2cc(C)n(CC3CCCO3)c(=O)c2C1c1ccccc1OC` (stereo unspecified) gave OX1R antag-1 -15, CHO parental Ca -13, GPR7 antagonist -9, OX1R antag-2 -2, TAAR1 antagonist -13 and TAAR1 agonist -1.
COc1ccc(C(CNC(=O)COc2ccc(Cl)c(C)c2)N2CCCCC2)cc1 (stereo unspecified) was read as OX1R antag-1 -11, CHO parental Ca -30, GPR7 antagonist 28*, OX1R antag-2 8, TAAR1 antagonist 3, TAAR1 agonist -2, GPR7 antag conf 30* and MCHR1 antag 19.
For COC(=O)C1=C(C)N(Cc2cccc(C(F)(F)F)c2)C(=NCc2ccc(C(F)(F)F)cc2)NC1c1ccc(Cl)cc1 (stereo unspecified) the results were TAAR1 antagonist 31 and TAAR1 agonist 13.
CCOC(=O)CSc1nc2c(sc(=S)n2Cc2ccco2)c(=O)n1-c1ccccc1 was read as OX1R antag-1 -17, CHO parental Ca -24, GPR7 antagonist 22*, OX1R antag-2 18, TAAR1 antagonist 7, TAAR1 agonist 7, GPR7 antag conf 17 and MCHR1 antag 45*.
